Results published in ChEMBL document CHEMBL3875159, “High-affinity small molecular blockers of mixed lineage leukemia 1 (MLL1)-WDR5 interaction inhibit MLL1 complex H3K4 methyltransferase activity” (Eur J Med Chem, 2016).
Calls of active or inactive are those of the source. The rule behind the calls is not given here.

Legend:
[1] = Antiproliferative activity against human MV4-11 cells harboring MLL-AF4 fusion protein after 72 hrs by CCK8 assay; format: functional, cell-based; conditions: MV4-11, 72 h
[2] = molecular target: T1, WD repeat-containing protein 5 (Homo sapiens, UniProt P61964); assay: Inhibition of 10mer-Thr-FAM probe binding to human WDR5 after 2 hrs by fluorescence polarization assay
MV4-11 [3] = assay: Induction of apoptosis in human MV4-11 cells harboring MLL-AF4 fusion protein assessed as viable cells at 10 uM after 72 hrs by Annexin-V/propidium iodide staining based flow cytometry (reference value: 73.8%); format: functional; conditions: MV4-11, 72 h, read-out: Activity
MV4-11 [4] = assay: Induction of apoptosis in human MV4-11 cells harboring MLL-AF4 fusion protein assessed as late apoptotic cells at 5 uM after 72 hrs by Annexin-V/propidium iodide staining based flow cytometry (reference value: 21.6%); format: functional
MV4-11 [5] = assay: Induction of apoptosis in human MV4-11 cells harboring MLL-AF4 fusion protein assessed as necrotic cells at 5 uM after 72 hrs by Annexin-V/propidium iodide staining based flow cytometry (reference value: 0.15%); format: functional
[6] = molecular target: T2, Histone-lysine N-methyltransferase 2A/WDR5 (Homo sapiens) (UniProt P61964+Q03164); assay: Inhibition of MLL1-WDR5 protein-protein interaction in human MV4-11 cells harboring MLL-AF4 fusion protein assessed as inhibition of Meis-1 gene expression at 2.5 uM after 7 days by RT-PCR method relative to control; format: cell-based
Procedure, shortened: (§1)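 MV4-11 cells treated for 7 days at 0.625, 1.25, 2.5 and 10 μM, with a DMSO control. Hoxa9 and Meis-1 expression was measured by RT-PCR and compared with the untreated blank control group (*p < 0.05, **p < 0.01).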

[7] = molecular target: T2, Histone-lysine N-methyltransferase 2A/WDR5 (Homo sapiens); assay: Inhibition of MLL1-WDR5 protein-protein interaction in human MV4-11 cells harboring MLL-AF4 fusion protein assessed as inhibition of MLL1 histone methyltransferase activity by measuring reduction in H3K4me2 level after 7 days by Western blot method; format: cell-based
Procedure, shortened: (§2)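 MV4-11 cells were exposed to a range of concentrations for 7 days. H3K4me1 and H3K4me2 were detected by western blotting with β-actin as loading control.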

[8] = molecular target: T2, Histone-lysine N-methyltransferase 2A/WDR5 (Homo sapiens); assay: Inhibition of MLL1-WDR5 protein-protein interaction in human MV4-11 cells harboring MLL-AF4 fusion protein assessed as inhibition of MLL1 histone methyltransferase activity by measuring reduction in H3K4me1 level at 5 uM after 7 days by Western blot method; format: cell-based; procedure, shortened: as §2
MV4-11 [9] = assay: Induction of apoptosis in human MV4-11 cells harboring MLL-AF4 fusion protein assessed as late apoptotic cells at 2.5 uM after 72 hrs by Annexin-V/propidium iodide staining based flow cytometry (reference value: 21.6%); format: functional
MV4-11 [10] = assay: Induction of apoptosis in human MV4-11 cells harboring MLL-AF4 fusion protein assessed as viable cells at 5 uM after 72 hrs by Annexin-V/propidium iodide staining based flow cytometry (reference value: 73.8%); format: functional; conditions: MV4-11, 72 h, read-out: Activity
[11] = molecular target: T2, Histone-lysine N-methyltransferase 2A/WDR5 (Homo sapiens); assay: Inhibition of MLL1-WDR5 protein-protein interaction in human MV4-11 cells harboring MLL-AF4 fusion protein assessed as inhibition of Hoxa9 gene expression at 10 uM after 7 days by RT-PCR method relative to control; format: cell-based
Procedure, shortened: (§3)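 MV4-11 cells were treated with DMSO or 0.625, 1.25, 2.5 or 10 μM compound for 7 days. Hoxa9 and Meis-1 expression was measured by RT-PCR against DMSO control. Significance was tested versus the nontreated blank control.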

MV4-11 [12] = assay: Induction of apoptosis in human MV4-11 cells harboring MLL-AF4 fusion protein assessed as early apoptotic cells at 2.5 uM after 72 hrs by Annexin-V/propidium iodide staining based flow cytometry (reference value: 4.45%); format: functional
MV4-11 [13] = assay: Induction of apoptosis in human MV4-11 cells harboring MLL-AF4 fusion protein assessed as viable cells at 2.5 uM after 72 hrs by Annexin-V/propidium iodide staining based flow cytometry (reference value: 73.8%); format: functional; conditions: MV4-11, 72 h, read-out: Activity
[14] = molecular target: T2, Histone-lysine N-methyltransferase 2A/WDR5 (Homo sapiens); assay: Inhibition of MLL1-WDR5 protein-protein interaction in human MV4-11 cells harboring MLL-AF4 fusion protein assessed as inhibition of Hoxa9 gene expression after 7 days by RT-PCR method; format: cell-based; procedure, shortened: as §3
[15] = molecular target: T2, Histone-lysine N-methyltransferase 2A/WDR5 (Homo sapiens); assay: Inhibition of MLL1-WDR5 protein-protein interaction in human MV4-11 cells harboring MLL-AF4 fusion protein assessed as inhibition of Meis-1 gene expression at 10 uM after 7 days by RT-PCR method relative to control; format: cell-based; procedure, shortened: as §3
[16] = molecular target: T2, Histone-lysine N-methyltransferase 2A/WDR5 (Homo sapiens); assay: Inhibition of MLL1-WDR5 protein-protein interaction in human MV4-11 cells harboring MLL-AF4 fusion protein assessed as inhibition of Meis-1 gene expression after 7 days by RT-PCR method; format: cell-based; procedure, shortened: as §3
MV4-11 [17] = assay: Induction of apoptosis in human MV4-11 cells harboring MLL-AF4 fusion protein assessed as necrotic cells at 10 uM after 72 hrs by Annexin-V/propidium iodide staining based flow cytometry (reference value: 0.15%); format: functional
MV4-11 [18] = assay: Induction of apoptosis in human MV4-11 cells harboring MLL-AF4 fusion protein after 72 hrs by Annexin-V/propidium iodide staining based flow cytometry; format: functional, cell-based
[19] = molecular target: MLL1/ASH2L/RBBP5/WDR5 complex (Homo sapiens, UniProt P61964+Q03164+Q15291+Q9UBL3); assay: Inhibition of recombinant MLL1/ASH2L/RBBP5/WDR5 complex histone methyltransferase activity (unknown origin) by AlphaScreen assay; format: protein-complex assay
[20] = molecular target: T1, WD repeat-containing protein 5; assay: Binding affinity to human WDR5 by isothermal titration calorimetry
MV4-11 [21] = assay: Induction of apoptosis in human MV4-11 cells harboring MLL-AF4 fusion protein assessed as early apoptotic cells at 5 uM after 72 hrs by Annexin-V/propidium iodide staining based flow cytometry (reference value: 4.45%); format: functional
MV4-11 [22] = assay: Induction of apoptosis in human MV4-11 cells harboring MLL-AF4 fusion protein assessed as early apoptotic cells at 10 uM after 72 hrs by Annexin-V/propidium iodide staining based flow cytometry (reference value: 4.45%); format: functional
[23] = molecular target: T2, Histone-lysine N-methyltransferase 2A/WDR5 (Homo sapiens); assay: Inhibition of MLL1-WDR5 protein-protein interaction in human MV4-11 cells harboring MLL-AF4 fusion protein assessed as inhibition of Hoxa9 gene expression at 2.5 uM after 7 days by RT-PCR method relative to control; format: cell-based; procedure, shortened: as §1
MV4-11 [24] = assay: Induction of apoptosis in human MV4-11 cells harboring MLL-AF4 fusion protein assessed as necrotic cells at 2.5 uM after 72 hrs by Annexin-V/propidium iodide staining based flow cytometry (reference value: 0.15%); format: functional
MV4-11 [25] = assay: Induction of apoptosis in human MV4-11 cells harboring MLL-AF4 fusion protein assessed as late apoptotic cells at 10 uM after 72 hrs by Annexin-V/propidium iodide staining based flow cytometry (reference value: 21.6%); format: functional

For `Cc1c(F)c(N)cc(C(=O)Nc2cc(-c3ccc(NC(=O)C(C)C)cc3)ccc2N2CCN(C)CC2)c1Cl`, the IC50 [1] was 4500 nM and the IC50 [2] was 95.6 nM.
`Cc1c(F)ccc(C(=O)Nc2cc([N+](=O)[O-])ccc2NCCN2CCCC2)c1Cl` showed an IC50 [2] greater than 20000 nM.
For `CCC(=O)Nc1ccc(-c2ccc(N3CCN(C)CC3)c(NC(=O)c3cc(N)c(F)c(C)c3Cl)c2)cc1`, the IC50 [1] was 6500 nM and the IC50 [2] was 81.5 nM.
With `Cc1c(F)c(N)cc(C(=O)Nc2cc(-c3ccc(NC(=O)C4CCCCC4)cc3)ccc2N2CCN(C)CC2)c1Cl` the IC50 [1] was 3800 nM and the IC50 [2] was 341 nM.
For `Cc1c(F)c(N)cc(C(=O)Nc2cc(-c3ccc(NC(=O)CCN)cc3)ccc2N2CCN(C)CC2)c1Cl`, the IC50 [1] was 25100 nM and the IC50 [2] was 50.2 nM.
For `Cc1c(F)c(N)cc(C(=O)Nc2cc(-c3ccc(NC(=O)C4CC4)cc3)ccc2N2CCN(C)CC2)c1Cl`, the IC50 [1] was 4800 nM and the IC50 [2] was 75.8 nM.
`CN1CCN(c2ccc(-c3ccc([N+](=O)[O-])cc3)cc2NC(=O)c2cccc([N+](=O)[O-])c2)CC1` showed an IC50 [2] of 285 nM.
With `CN1CCN(c2ccc(-c3ccc(N)cc3)cc2NC(=O)c2cccc(N)c2)CC1` the IC50 [2] was greater than 20000 nM.
`Cc1c(F)c(N)cc(C(=O)Nc2cc(-c3ccc(NC(=O)CNC(=O)OC(C)(C)C)cc3)ccc2N2CCN(C)CC2)c1Cl` gave an IC50 [1] of 4100 nM and an IC50 [2] of 1550 nM.
`CC(=O)Nc1cc(C(=O)Nc2cc(-c3ccc(N)cc3)ccc2N2CCN(C)CC2)c(Cl)c(C)c1F` gave an IC50 [2] of 3190 nM.
With `CCCC(=O)Nc1ccc(-c2ccc(N3CCN(C)CC3)c(NC(=O)c3cc(N)c(F)c(C)c3Cl)c2)cc1` the IC50 [1] was 2300 nM and the IC50 [2] was 76 nM.
For `CN1CCN(c2ccc(-c3ccncc3)cc2NC(=O)c2ccc(F)c([N+](=O)[O-])c2)CC1`, the IC50 [2] was 198 nM.
`Cc1c(F)c(N)cc(C(=O)Nc2cc(-c3ccc(N)cc3)ccc2N2CCN(C)CC2)c1Cl` showed a viability at 10 µM (MV4-11 [3]) of 36.3%, an Activity (MV4-11 [4]) of 33.55% and an Activity (MV4-11 [5]) of 0%. For the same compound, the inhibition [6] was 50%, the inhibition [7] was “Dose-dependent effect” and the inhibition [8] was “Active”. It also gave an Activity (MV4-11 [9]) of 23.55%, a viability at 5 µM (MV4-11 [10]) of 58.5% and an IC50 [1] of 17700 nM. The inhibition [11] was 80%, the Activity (MV4-11 [12]) was 5.5% and the viability at 2.5 µM (MV4-11 [13]) was 70.9%. For the same compound, the inhibition [14] was “Dose-dependent effect”, the inhibition [15] was 80% and the inhibition [16] was “Dose-dependent effect”. For the same compound, the Activity (MV4-11 [17]) was 0.15%, the Activity (MV4-11 [18]) was “Dose-dependent effect” and the IC50 [19] was 1650 nM. For the same compound, the Kd [20] was 202 nM, the Activity (MV4-11 [21]) was 7.95% and the Activity (MV4-11 [22]) was 13.8%. It also gave an inhibition [23] of 50%, an Activity (MV4-11 [24]) of 0.05% and an Activity (MV4-11 [25]) of 49.75%.
`Cc1c(F)c(N)cc(C(=O)Nc2cc(-c3ccc(NC(=O)CN)cc3)ccc2N2CCN(C)CC2)c1Cl` gave an IC50 [1] of 13200 nM and an IC50 [2] of 62.5 nM.
`Cc1c(F)c(N)cc(C(=O)Nc2cc(-c3ccc(NC(=O)C(C)N)cc3)ccc2N2CCN(C)CC2)c1Cl` (configuration not stated) gave an IC50 [1] of 11100 nM and an IC50 [2] of 15 nM.
`Cc1c(F)c([N+](=O)[O-])cc(C(=O)Nc2cc(-c3ccc([N+](=O)[O-])cc3)ccc2N2CCN(C)CC2)c1Cl` gave an IC50 [2] of 285 nM.
Compound `CN1CCN(c2ccc(-c3ccncc3)cc2NC(=O)c2ccc(F)c(N)c2)CC1` has an IC50 [2] of 5800 nM.
With `Cc1c(F)ccc(C(=O)Nc2cc([N+](=O)[O-])ccc2N2CCN(c3ccccn3)CC2)c1Cl` the IC50 [2] was greater than 20000 nM.
`Cc1c(F)c(N)cc(C(=O)Nc2cc(-c3ccc(NC(=O)CCCNC(=O)OC(C)(C)C)cc3)ccc2N2CCN(C)CC2)c1Cl` showed an IC50 [1] of 4800 nM and an IC50 [2] of 80.4 nM.
